Only some compounds are listed: those with a hit (about 2.5% of all), similar ones and a draw of the others.
SMARCA2 activ – increases SMARCA2 function in MMTV reporter cells. 1% of 370,000 active. activation, % at 9.1 µM. MG213 cells, MMTV-luciferase reporter, dexamethasone, overnight. AID 652017; in the data active means activation above about 7.8%;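 further: 0% = vehicle wells and 100% = reference activator wells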
SR-BI DiI-HDL act – activators of SR-BI mediated HDL lipid uptake; CHO ldlA[mSR-BI] cells, DiI-HDL uptake fluorescence, 3 h; 100 = double the neutral-control signal; activation, % at 12.5 µM; 0.096% of 320,000 active;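 active means mean replicate activation of at least 60% and every replicate at or above 60%; inconclusive means mean or all-replicate condition met, but not both; inactive means mean below 60% and not all replicates reaching 60%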;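 further: 0% = median plate neutral-control signal and 100% = twice that signal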
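Assay system: LDL receptor-deficient CHO ldlA cells overexpressing murine SR-BI / Medium: BSA-supplemented, HEPES-buffered Ham's F12, pH 7.4 / Probe or stimulus: DiI-labelled HDL at 10 µg/mL final / Timing: compound with DiI-HDL co-incubation, 3 h at 37 °C / Technique: bottom-read cell fluorescence after medium removal, ex 550/em 595 nm / Measure: HDL uptake via cellular fluorescence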
Vif imaging – HIV Vif inhibition; HEK293T cells, Vif self-association by quenched fluorescence, imaging, 24 h; inhibition, % at 7.49 µM; 0.35% of 340,000 active; AID 602346; in the data active means inhibition above about 50%, passing the limit was not always enough; inconclusive means no clear call, values can overlap the other calls; inactive means below about 31%
SR-BI HDL uptake – mouse SR-BI HDL lipid transfer inhibition; ldlA[mSR-BI] CHO cells, DiI-HDL uptake fluorescence, 3 h; 0.96% of 320,000 active; inhibition, % at 12.5 µM; Q61009;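 active means mean replicate inhibition of at least 70% and a set share of replicates each scoring 70 or more; inconclusive means meets just one of the two criteria; inactive means fails both criteria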;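 further: 0% = median of neutral control wells and 100% = median of positive control wells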
Target sequence (Q61009 whole entry, looked up): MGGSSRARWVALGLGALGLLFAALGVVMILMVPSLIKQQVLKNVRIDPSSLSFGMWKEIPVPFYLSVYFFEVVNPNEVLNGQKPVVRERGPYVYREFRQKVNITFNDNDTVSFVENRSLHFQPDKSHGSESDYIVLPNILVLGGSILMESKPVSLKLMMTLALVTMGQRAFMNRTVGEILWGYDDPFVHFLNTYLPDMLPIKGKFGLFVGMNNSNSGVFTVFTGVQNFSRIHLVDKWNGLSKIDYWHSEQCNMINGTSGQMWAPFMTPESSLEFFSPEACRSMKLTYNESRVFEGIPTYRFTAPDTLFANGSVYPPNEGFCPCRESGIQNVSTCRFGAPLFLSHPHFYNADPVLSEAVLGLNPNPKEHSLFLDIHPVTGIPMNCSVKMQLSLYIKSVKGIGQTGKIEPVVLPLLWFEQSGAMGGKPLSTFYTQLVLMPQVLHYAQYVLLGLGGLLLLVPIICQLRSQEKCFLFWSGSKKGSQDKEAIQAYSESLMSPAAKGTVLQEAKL
TAG inh – triacylglycerol accumulation inhibition; H9c2 cells, Nile Red lipid (TAG) fluorescence; cells loaded with 200 µM oleic acid; inhibition, % at 12.5 µM; 0.66% of 230,000 active;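 active means pattern-corrected inhibition of lipid staining of at least 50% with the nuclear-stain viability signal not falling by more than 50%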;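 further: 0% = DMSO wells and 100% = triacsin C control wells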
SMARCA2 conf – confirmation of SMARCA2 (BRM) function activators. shares compounds with SMARCA2 activ. MG213 cells, MMTV-luciferase with dexamethasone, luminescence, overnight; MG213 cells expressing E1A, Rb sequestered; DMSO wells 0%, reference activator 100%. activation, % at 9.1 µM. 30% of 3,500 active. AID 652260;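 active means activation above its plate's cutoff, the mean activation of tested wells plus 3 SD, cut at about 7.9% in these data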
VP16 Luc act – counter-screen for SMARCA2 activators: GAL4-VP16 luciferase reporter activation | 41% of 3,500 active | HEK293 GAL4-VP16 pG5luc reporter, luciferase luminescence; scaled: DMSO wells 0%, SAHA wells 100% | AID 686939 | shares compounds with SMARCA2 activ | activation, % at 9.1 µM;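 active means activation above the solvent-only control well mean plus 3 SD, averaged across control plates, cut at about 5.2% in these data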
Active calls of the source: *; ? = inconclusive; . = not tested or not shown.

SMILES	SMARCA2 activ	SR-BI DiI-HDL act	Vif imaging	SR-BI HDL uptake	TAG inh	SMARCA2 conf	VP16 Luc act
O=C(NCc1ccccc1)[C@H]1CCCN1C(=O)[C@H]1CCCN1C(=O)N1CCCCC1	-0.1	.	.	.	.	.	.
O=C(Nc1cnc2ccccn2c1=O)c1ccc(Cl)cc1Cl	9.0*	-1.5	34.0	1.5	9.8	6.1	3.4
Cc1cc(NC(=O)COC(=O)c2ccc([N+](=O)[O-])cc2Cl)no1	-2.0	7.6	16.0	-7.6	-10.8	.	.
COc1ccc2cc(C(=O)CS(=O)(=O)c3ccc(Cl)cc3)c(=O)oc2c1	-2.0	.	.	.	.	.	.
Cc1ccc(NC(=O)C2CC(=O)N(C(C)C)C2)cc1C (stereo not given)	-1.9	-7.6	1.3	7.6	.	.	.
COC(=O)C1=C(C)N(C)C(=NCc2ccccc2C(F)(F)F)NC1c1ccc(Cl)cc1 (stereo not given)	-3.5	.	.	.	.	.	.
O=[N+]([O-])c1ccc(/C=N/NC2=NS(=O)(=O)c3ccccc32)cc1	-1.3	24.3	0.9	-24.3	.	.	.
Cc1nc(Nc2ccc(C(=O)O)cc2)sc1-c1ccccc1	9.1*	7.7	-8.1	-7.7	9.9	9.2*	5.4*
Cc1ccc2cc(CCNC(=O)c3cccs3)c(=O)[nH]c2c1	8.1*	21.5	14.4	-21.5	-7.9	6.0	8.3*
COC(=O)[C@]12C[C@H](CC(=O)NCc3ccc(C)o3)C(=O)N(Cc3ccccc3)C1=C[C@H](COCc1ccccc1)O[C@@H]2C	-4.0	.	.	.	.	.	.
CCC(OCC(O)CN1CCN(CCN2C(=O)c3cccc4cccc(c34)C2=O)CC1)c1ccccc1 (stereo not given)	9.4*	-36.4	-7.1	36.4	.	1.5	4.8
Cc1ccccc1-c1ccc2c(c1)[C@@H]1C[C@H]3[C@@H](CN1CC2)[C@H](C)OC(c1ccccc1)N3C (stereo not given in full)	-2.2	.	.	.	.	.	.
Cc1ccc2nc(Cl)c(C3CC(c4cccs4)=NN3S(C)(=O)=O)cc2c1 (stereo not given)	11.1*	-5.9	-1.1	5.9	.	-1.3	0.6
Cc1ccsc1C(=O)Nc1ccc(OCc2ccccc2)cc1	8.6*	-7.2	-12.0	7.2	.	4.5	6.6*
CC1CCCN(CCCNC(=O)c2cc3c(Cl)nc4ccccc4c3s2)C1 (stereo not given)	14.7*	-11.3	20.2	11.3	.	26.5*	1.9
O=C(Nc1ccc2oc(-c3ccccc3Cl)nc2c1)c1cncc(Br)c1	8.1*	-37.3	-6.3	37.3	37.7	-0.3	4.6
CC(=O)N/C(N)=N/c1nc2cc([N+](=O)[O-])ccc2o1	-0.3	.	-4.8	.	-9.4	.	.
COc1cccc2c3c(c(=O)[nH]c12)CCC(C)(C)O3	-1.3	-14.6	-9.0	14.6	16.3	.	.
O=c1c2ccccc2nnn1CCc1ccccc1	10.1*	.	-7.6	.	-3.6	10.6*	10.3*
OC1CCN(c2c3c(nc4cc(-c5ccc(Cl)cc5)nn24)CCC3)CC1	0.4	-66.0	4.5	66.0	28.7	.	.
CN(CCOC(=O)c1cccc(F)c1)Cc1ccccc1	-0.2	14.4	-2.2	-14.4	12.2	.	.
O=C(O)c1ccc(N=Nc2c(O)[nH]c3ccc(Br)cc23)cc1	6.2	5.4	5.1	-5.4	.	.	.
O=C(Nc1ccccn1)C(=O)N1CCCCC1	8.2*	16.2	.	-16.2	-2.7	3.5	2.1
O=C(Nc1ccccc1)c1ccc(-c2ccc([N+](=O)[O-])cc2)o1	4.4	.	-3.9	.	.	.	.
O=C(Nc1ccc([N+](=O)[O-])cc1)Nc1ccc2c(c1)OCCO2	2.6	-47.1	1.6	47.1	-6.2	.	.
SMILES	SMARCA2 activ	SR-BI DiI-HDL act	Vif imaging	SR-BI HDL uptake	TAG inh	SMARCA2 conf	VP16 Luc act
CCOc1cc(CNc2ccccc2)cc(Br)c1OCC(=O)NC(C)(C)C	-2.9	5.1	-7.5	-5.1	.	.	.
Cn1ccnc1SCC(=O)Nc1ccc(Oc2ccccc2)cc1	2.9	10.0	-3.6	-10.0	-8.8	.	.
Cc1c(Cl)cccc1NC(CC(=O)c1ccccc1)C(=O)O (stereo not given)	9.7*	31.0	3.4	-31.0	.	7.2	3.2
O=C(NCc1ccccc1)[C@H]1CCCN1C(=O)[C@H]1CCCN1C(=O)c1ccc(OC(F)(F)F)cc1	-3.4	.	.	.	.	.	.
O=[N+]([O-])c1ccc(O)c(/C=N/Nc2nn[nH]n2)c1	-1.6	-1.8	25.5	1.8	4.9	.	.
CN1CCCC1CCNc1ccc2c(=O)c3ccccc3oc2c1 (stereo not given)	11.4*	2.1	2.1	-2.1	6.6	14.1*	8.9*
COc1cccc(N=Cc2c(O)c3ccccc3oc2=O)c1	-0.9	20.2	9.4	-20.2	-11.1	.	.
Cc1ccc(NC(=O)C2CCN(S(=O)(=O)c3ccc(C(C)(C)C)cc3)CC2)cc1S(=O)(=O)N1CCOCC1	8.4*	-59.0	-2.6	59.0	6.3	-6.8	0.2
Cc1ccc2nc(-c3ccc(SCC(=O)Nc4ccc5c(c4)OCCO5)nc3)[nH]c2c1	9.8*	.	-1.3	.	.	3.0	19.4*
O=C(Nc1ccccc1C(F)(F)F)OC1CCC12CCC(c1ccccc1)CC2 (stereo not given)	-3.5	.	.	.	.	.	.
Cc1sc(NC(=O)c2ccccc2F)c(CN2CCCCC2C)c1C (stereo not given)	9.5*	19.1	13.2	-19.1	.	8.6*	11.2*
COc1cccc(-c2cnc3c(NC(C)=O)cc(-c4cccc(C(=O)NCCN(C)C)c4)cn23)c1	10.9*	.	3.4	.	12.1	22.1*	-0.4
O=C(/C=C/Nc1ccccc1F)c1ccc(Br)cc1	17.5*	16.9	.	-16.9	.	3.9	13.8*
C[C@H](O)[C@@H]1C(=O)N2CCc3c([nH]c4c(-c5ccccc5)cccc34)[C@@H]2C[C@@H]1N(C)C(=S)Nc1ccc(C#N)cc1	-0.5	.	.	.	.	.	.
CCCCC(=O)Nc1cc(C(=O)NCCc2ccccc2)ccc1Cl	8.2*	-28.0	-7.2	28.0	.	7.0	8.8*
Cc1oncc1C(=O)Nc1ccc2ccccc2c1	9.1*	-1.4	7.2	1.4	12.9	9.3*	5.0
C/C(=N\Nc1nccnc1Cl)c1ccc(F)cc1	8.9*	6.9	-0.2	-6.9	-6.8	10.2*	11.9*
Nc1[nH]c(C(=O)c2ccc(Br)cc2)c(-c2ccc(Br)cc2)c1C(=O)NCc1cccc2ccccc12	-5.6	.	.	.	.	.	.
CCCCCCN[C@H]1CCC2C3CC=C4C[C@@H](O)CC[C@]4(C)C3CC[C@@]21C (stereo not given in full)	11.2*	-0.7	1.4	0.7	-4.5	9.7*	1.2
CCc1cc2c(=O)c(-c3nc(C)cs3)coc2cc1O	4.3	-43.9	-3.2	43.9	1.2	.	.
c1ccc(CNc2nc(NCc3ccco3)nc(N3CCOCC3)n2)cc1	0.4	-21.1	-4.2	21.1	1.8	.	.
Cc1ccccc1OCc1nc2ccccc2[nH]1	8.9*	6.1	-0.5	-6.1	.	2.4	13.9*
COc1ccc(C=O)cc1-c1cc(C(C)=O)c2n(c1=O)CCC2	-0.7	.	.	.	.	.	.
O=c1oc2cc(Cl)ccc2n1CSc1nc2ccccc2s1	8.8*	-26.2	.	26.2	-6.2	5.9	11.5*
CC(=O)N/C(N)=N/c1nc2cc(C)ccc2o1	8.9*	-6.8	6.6	6.8	-4.7	5.7	9.6*

Screening data: PubChem BioAssay, several laboratories
